Measurements: ChEMBL document CHEMBL1124824, “Synthesis and biological activity of atrial natriuretic factor analogues: effect of modifications to the disulfide bridge” (J Med Chem, 1990)
Positions of bridges follow the written chain, without caps; N, C: chain ends. Non-standard residues stand in square brackets, D forms with d. Residues, ends and D or L forms follow the SMILES beside them. Asu = N[C@@H](CCCCCC(=O)O)C(=O)O; Mpa = O=C(O)CCS

What was measured:
Rattus norvegicus [1] = species: Rattus norvegicus; test: Compound was tested for the Cl- excretion for treated over control animals.; format: functional
In short: (§1)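 Male Sprague-Dawley rats (300-325 g) under halothane/lidocaine had femoral artery, femoral vein and bladder cannulated. After at least 1 h of recovery in restraint, they received Ringer's (1.2 mL/h), with 10-min urine collections over a 30-min control period. Infusion of 0.5 μg/kg per min for 30 min and a 30-min Ringer's recovery followed. Na+, K+ and Cl- were measured with an electrolyte analyzer, reported as treated minus control μmol/sample. Volume ratio is treated/control over three consecutive 10-min samples, six animals.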

Rattus norvegicus [2] = species: Rattus norvegicus; test: Compound was tested for the K+ excretion for treated over control animals.; format: functional; in short: as §1
Rattus norvegicus [3] = species: Rattus norvegicus; test: Compound was tested for the Na+ excretion for treated over control animals.; format: functional; in short: as §1
Rattus norvegicus [4] = species: Rattus norvegicus; test: Compound was tested for antihypertensive activity in 5/6 nephrectomized rats.; format: functional
In short: (§2)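 Rats were anesthetized with halothane after skin infiltration with 2% lidocaine, and the femoral artery and vein were cannulated. After recovery, arterial pressure was recorded. A saline control period was followed by i.v. infusion in 30-min steps at 0.1, 0.2, 0.5 and 1.0 μg/kg per min (70 μL/kg per min). Hydralazine (100 μg/kg per min) was given for standardization. ED50 is in nmol/kg per min, from six animals.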

Rattus norvegicus [5] = test: Compound was tested for diuretic activity and the ratio of urine volume for treated over control animals was reported after infused at a dose of 0.5 ug/kg.; format: functional; in short: as §1
[6] = biological target: T1, Atrial natriuretic peptide receptor 2 (Bos taurus, UniProt P46197); test: Binding affinity was determined based on the displacement of [125]r-ANF (99-126) from binding sites on bovine adrenal zona glomerulosa cell membranes (Atrionatriuretic peptide receptor B)
T1 sequence (P46197 whole entry): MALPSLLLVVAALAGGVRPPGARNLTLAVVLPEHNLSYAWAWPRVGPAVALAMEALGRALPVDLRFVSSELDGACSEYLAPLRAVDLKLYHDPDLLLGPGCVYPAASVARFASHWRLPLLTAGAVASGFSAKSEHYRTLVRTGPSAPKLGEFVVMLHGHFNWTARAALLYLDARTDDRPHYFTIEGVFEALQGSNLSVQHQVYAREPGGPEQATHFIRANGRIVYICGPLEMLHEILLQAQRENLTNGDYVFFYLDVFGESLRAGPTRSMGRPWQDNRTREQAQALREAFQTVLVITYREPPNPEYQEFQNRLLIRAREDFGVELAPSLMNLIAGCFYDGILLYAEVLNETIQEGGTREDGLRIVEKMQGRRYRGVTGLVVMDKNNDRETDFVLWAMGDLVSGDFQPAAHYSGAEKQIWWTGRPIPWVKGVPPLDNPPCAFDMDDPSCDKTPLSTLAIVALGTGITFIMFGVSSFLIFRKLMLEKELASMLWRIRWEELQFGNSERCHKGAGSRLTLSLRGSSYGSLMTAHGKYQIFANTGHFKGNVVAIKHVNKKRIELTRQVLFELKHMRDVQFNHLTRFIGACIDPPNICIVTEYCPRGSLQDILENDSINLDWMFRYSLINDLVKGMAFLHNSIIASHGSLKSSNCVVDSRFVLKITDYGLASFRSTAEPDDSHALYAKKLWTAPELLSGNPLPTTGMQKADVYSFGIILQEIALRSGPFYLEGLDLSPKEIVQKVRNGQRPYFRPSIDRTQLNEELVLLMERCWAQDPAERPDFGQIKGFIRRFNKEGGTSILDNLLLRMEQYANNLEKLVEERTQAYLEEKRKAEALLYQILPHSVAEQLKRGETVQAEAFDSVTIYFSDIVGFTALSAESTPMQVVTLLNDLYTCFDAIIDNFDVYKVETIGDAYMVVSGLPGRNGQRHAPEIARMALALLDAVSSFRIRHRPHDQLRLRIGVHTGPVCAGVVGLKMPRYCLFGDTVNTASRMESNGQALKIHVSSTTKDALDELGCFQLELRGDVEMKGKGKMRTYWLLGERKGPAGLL

[7] = biological target: T2, Atrial natriuretic peptide receptor 3 (Mus musculus, UniProt P70180); test: Binding affinity was determined based on the displacement of [125]r-ANF (99-126) from binding sites on mouse fibroblasts (NIH 3T3) cells (Atrionatriuretic peptide receptor C).
T2 sequence (P70180 whole entry): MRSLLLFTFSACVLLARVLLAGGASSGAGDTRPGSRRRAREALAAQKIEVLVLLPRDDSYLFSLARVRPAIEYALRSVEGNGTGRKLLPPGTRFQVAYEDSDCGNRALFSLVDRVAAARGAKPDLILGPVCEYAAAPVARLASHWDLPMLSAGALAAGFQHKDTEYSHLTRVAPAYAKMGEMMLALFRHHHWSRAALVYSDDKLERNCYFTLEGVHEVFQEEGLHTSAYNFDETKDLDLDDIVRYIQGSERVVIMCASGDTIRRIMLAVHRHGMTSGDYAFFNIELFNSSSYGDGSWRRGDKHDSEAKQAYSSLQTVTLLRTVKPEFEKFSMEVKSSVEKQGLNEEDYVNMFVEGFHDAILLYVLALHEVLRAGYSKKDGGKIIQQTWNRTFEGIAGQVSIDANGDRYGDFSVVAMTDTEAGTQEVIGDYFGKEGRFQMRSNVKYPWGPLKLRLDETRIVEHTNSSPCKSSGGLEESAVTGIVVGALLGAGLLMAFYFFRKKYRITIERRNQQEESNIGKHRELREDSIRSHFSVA

Oryctolagus cuniculus = species: Oryctolagus cuniculus; test: Compound was tested for the inhibition of the stimulated contractions of the superfused rabbit thoracic aortic rings.; format: functional, Aorta
In short: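 Rabbit thoracic aorta rings (4 mm) were held isometrically at 10-g resting tension, superfused and precontracted with phenylephrine. Test peptide was added to the superfusate above the tissue in successively higher doses after each recovery. Doses were based on peptide content. EC50 came from the dose-response curve, mean of three determinations ± SEM.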

Rattus norvegicus [8] = species: Rattus norvegicus; test: Compound was tested for the Cl- excretion for treated over control animals, the electrolytes tested are; format: functional; in short: as §1
Rattus norvegicus [9] = species: Rattus norvegicus; test: Compound was tested for the K+ excretion for treated over control animals, the electrolytes tested are; format: functional; in short: as §1
Rattus norvegicus [10] = species: Rattus norvegicus; test: Compound was tested for the Na+ excretion for treated over control animals, the electrolytes tested are; format: functional; in short: as §1
Rattus norvegicus [11] = species: Rattus norvegicus; test: Compound was tested for antihypertensive activity in DOCA nephrectomized rats.; format: functional; in short: as §2

Row | Structure (SMILES) | Electrolyte excretion (Rattus norvegicus [1]) [uM sample-1] | Electrolyte excretion (Rattus norvegicus [2]) [uM sample-1] | Electrolyte excretion (Rattus norvegicus [3]) [uM sample-1] | ED50 (Rattus norvegicus [4]) [nM/min/kg] | Ratio (Rattus norvegicus [5]) | IC50 [6] [pM] | IC50 [7] [pM] | EC50 (Oryctolagus cuniculus) [M 50ul-1] | Electrolyte excretion (Rattus norvegicus [8]) [uM sample-1] | Electrolyte excretion (Rattus norvegicus [9]) [uM sample-1] | Electrolyte excretion (Rattus norvegicus [10]) [uM sample-1] | ED50 (Rattus norvegicus [11]) [nM/min/kg]
1 | CC[C@H](C)[C@@H]1NC(=O)[C@H](CCCN=C(N)N)NC(=O)[C@H](CC(=O)O)NC(=O)[C@H]([C@@H](C)CC)NC(=O)[C@H](CCCN=C(N)N)NC(=O)CNC(=O)CNC(=O)[C@H](Cc2ccccc2)NC(=O)CCCCC[C@@H](C(=O)N[C@@H](CC(N)=O)C(=O)N[C@@H](CO)C(=O)N[C@@H](Cc2ccccc2)C(=O)N[C@@H](CCCN=C(N)N)C(=O)N[C@@H](Cc2ccc(O)cc2)C(=O)O)NC(=O)CNC(=O)[C@H](CC(C)C)NC(=O)CNC(=O)[C@H](CO)NC(=O)[C@H](CCC(N)=O)NC(=O)[C@H](C)NC(=O)CNC1=O (FGGRIDRIGAQSGLG[Asu]NSFRY-OH; lactam N-16) | 10 | 0 | 4.8 | 5.7 | 2.1 |  |  |  |  |  |  | 
2 | CC[C@H](C)[C@@H]1NC(=O)[C@H](CCCN=C(N)N)NC(=O)[C@H](CC(=O)O)NC(=O)[C@H]([C@@H](C)CC)NC(=O)[C@H](CCCN=C(N)N)NC(=O)CNC(=O)CNC(=O)[C@H](Cc2ccccc2)NC(=O)CCSSC[C@@H](C(=O)N[C@@H](CC(N)=O)C(=O)N[C@@H](CO)C(=O)N[C@@H](Cc2ccccc2)C(=O)N[C@@H](CCCN=C(N)N)C(=O)N[C@@H](Cc2ccc(O)cc2)C(=O)O)NC(=O)CNC(=O)[C@H](CC(C)C)NC(=O)CNC(=O)[C@H](CO)NC(=O)[C@H](CCC(N)=O)NC(=O)[C@H](C)NC(=O)CNC1=O ([Mpa]FGGRIDRIGAQSGLGCNSFRY-OH; disulfide 1-17) |  |  |  | 1.5 | 1.7 | 1030 | 220 | 1.1e-10 | 52.9 | 22.6 | 30.4 | 1.1
